Measured values reported in ChEMBL document CHEMBL2346503, “Synthesis and evaluation of novel (18)F-labeled spirocyclic piperidine derivatives as σ1 receptor ligands for positron emission tomography imaging” (J Med Chem, 2013).

Tests used:
Type in all cases: ADME, organism-based
Nucleic Acid [1] = assay: Ratio of drug uptake in Sprague-Dawley rat temporal cortex auditory area to cerebellum at 12.2 MBq, iv after 60 mins by autoradiography; conditions: in vivo, 1 h
Rattus norvegicus [2] = assay: Biodistribution in Sprague-Dawley rat internal capsule at 23 MBq, iv after 60 mins by microPET imaging/CT study in presence of haloperidol; conditions: in vivo, 1 h
Outline: (§1)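 Sprague-Dawley rats under isoflurane (1.5–2.5%) in oxygen received 23 MBq radiotracer (0.2 mL saline) via tail vein. Blocking animals were pre-injected with haloperidol (0.2 mL, 1 mg/kg) 5 min before the tracer. MicroPET emission was acquired for 30 min starting 60 min post-injection, followed by a 5 min CT scan; images were summed over 60–90 min.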

Hypothalamus [3] = assay: Drug uptake in Sprague-Dawley rat hypothalamus at 12.2 MBq, iv after 60 mins by autoradiography; conditions: in vivo, 1 h
Outline: (§2)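 [¹⁸F]-labelled tracer (0.2 mL, 12.2 MBq) given intravenously to conscious Sprague-Dawley rats (n = 3). Each rat was killed by cervical dislocation 60 min after injection. The brain was removed and frozen in liquid nitrogen, and 20 μm coronal sections were cut on a cryostat for ex vivo autoradiography of regional radioactivity.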

Kidney = assay: Biodistribution in ICR mouse kidney assessed as reduction in radiotracer uptake at 370 kBq, iv after 60 minutes by gamma-counting analysis in presence of SA4503 relative to control; set-up: scale not given: the % may be the effect or the level left; conditions: in vivo, 1 h
Outline: (§3)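 Male ICR mice got saline or SA4503 (0.1 mL; 2, 5, 10 or 2.2 μmol/kg) via tail vein 5 min before 370 kBq tracer (0.1 mL) iv. They were decapitated at 60 min and tissues γ-counted. Percent change was taken against saline controls, with two-tailed Student's t test, p ≤ 0.05.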

Nucleic Acid [4] = assay: Ratio of drug uptake in Sprague-Dawley rat hippocampus to cerebellum at 12.2 MBq, iv after 60 mins by autoradiography; conditions: in vivo, 1 h
Thalamus [5] = assay: Drug uptake in Sprague-Dawley rat thalamus at 12.2 MBq, iv after 60 mins by autoradiography; conditions: in vivo, 1 h; outline: as §2
Cerebellum = assay: Biodistribution in Sprague-Dawley rat cerebellum at 23 MBq, iv after 60 mins by microPET imaging/CT study; conditions: in vivo, 1 h; outline: as §1
Blood = assay: Biodistribution in ICR mouse blood assessed as radiotracer accumulation at 370 kBq, iv after 60 minutes by gamma-counting analysis in presence of SA4503; conditions: in vivo, 1 h; outline: as §3
Nucleic Acid [6] = assay: Ratio of drug uptake in Sprague-Dawley rat interior coliculus to cerebellum at 12.2 MBq, iv after 60 mins by autoradiography; conditions: in vivo, 1 h
Cortex [7] = assay: Drug uptake in Sprague-Dawley rat temporal cortex auditory area at 12.2 MBq, iv after 60 mins by autoradiography; conditions: in vivo, 1 h; outline: as §2
Nucleic Acid [8] = assay: Ratio of drug uptake in Sprague-Dawley rat frontal cortex to cerebellum at 12.2 MBq, iv after 60 mins by autoradiography; conditions: in vivo, 1 h
[9] = Drug uptake in Sprague-Dawley rat vermian lobule at 12.2 MBq, iv after 60 mins by autoradiography; conditions: in vivo, 1 h; outline: as §2
Rattus norvegicus [10] = assay: Biodistribution in Sprague-Dawley rat olfactory bulb at 23 MBq, iv after 60 mins by microPET imaging/CT study in presence of haloperidol; conditions: in vivo, 1 h; outline: as §1
Brain [11] = assay: Biodistribution in ICR mouse brain assessed as reduction in radiotracer uptake at 370 kBq, iv after 60 minutes by gamma-counting analysis in presence of haloperidol; conditions: in vivo, 1 h
Outline: (§4)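 Male ICR mice got saline or a blocker (haloperidol, (S)-(−)-raclopride, fluvoxamine or tamoxifen; 0.1 mL, 2.2 μmol/kg) via tail vein 5 min before 370 kBq tracer iv. Brain was γ-counted at 60 min and compared with saline controls by two-tailed Student's t test, p ≤ 0.05.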

Cortex [12] = assay: Biodistribution in Sprague-Dawley rat cortex at 23 MBq, iv after 60 mins by microPET imaging/CT study in presence of haloperidol; conditions: in vivo, 1 h; outline: as §1
Nucleic Acid [13] = assay: Ratio of drug uptake in Sprague-Dawley rat thalamus to cerebellum at 12.2 MBq, iv after 60 mins by autoradiography; conditions: in vivo, 1 h
Hypothalamus [14] = assay: Biodistribution in Sprague-Dawley rat hypothalamus at 23 MBq, iv after 60 mins by microPET imaging/CT study in presence of haloperidol; conditions: in vivo, 1 h; outline: as §1
Hippocampus = assay: Drug uptake in Sprague-Dawley rat hippocampus at 12.2 MBq, iv after 60 mins by autoradiography; conditions: in vivo, 1 h; outline: as §2
Liver = assay: Metabolic stability in ICR mouse liver assessed as retention time at 18.5 MBq, iv by HPLC analysis; conditions: in vivo
Outline: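 Male ICR mice given radiotracer iv (18.5 MBq, 0.2 mL), killed at 30 min. Brain and liver were homogenized in ice-cold PBS (0.01 M, pH 7.4) and extracted with ice-cold MeCN. Supernatants were filtered, concentrated and analysed by radio-HPLC on a C18 column, acetonitrile/water with 0.1% TFA (45:55), 1 mL/min.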

Brain [15] = assay: Biodistribution in ICR mouse brain assessed as reduction in radiotracer uptake at 370 kBq, iv after 60 minutes by gamma-counting analysis in presence of fluvoxamine; conditions: in vivo, 1 h; outline: as §4
Thalamus [16] = assay: Biodistribution in Sprague-Dawley rat thalamus at 23 MBq, iv after 60 mins by microPET imaging/CT study; conditions: in vivo, 1 h; outline: as §1
Cortex [17] = assay: Drug uptake in Sprague-Dawley rat visual cortex at 12.2 MBq, iv after 60 mins by autoradiography; conditions: in vivo, 1 h; outline: as §2
[18] = Drug uptake in Sprague-Dawley rat paramedian lobule at 12.2 MBq, iv after 60 mins by autoradiography; conditions: in vivo, 1 h; outline: as §2
Lung = assay: Biodistribution in ICR mouse lung assessed as reduction in radiotracer uptake at 370 kBq, iv after 60 minutes by gamma-counting analysis in presence of SA4503 relative to control; set-up: scale not given: the % may be the effect or the level left; conditions: in vivo, 1 h; outline: as §3
Spleen = assay: Biodistribution in ICR mouse spleen assessed as reduction in radiotracer uptake at 370 kBq, iv after 60 minutes by gamma-counting analysis in presence of SA4503 relative to control; set-up: scale not given: the % may be the effect or the level left; conditions: in vivo, 1 h
Outline: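 Male ICR mice were given saline or SA4503 (0.1 mL; 2, 5 or 10 μmol/kg) via tail vein 5 min before [18F]radiotracer (370 kBq, 0.1 mL, iv). Killed at 60 min. Organs were gamma-counted as % ID/g and reduction was computed versus saline controls. Two-tailed independent Student's t test, p ≤ 0.05.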

Midbrain = assay: Biodistribution in Sprague-Dawley rat midbrain at 23 MBq, iv after 60 mins by microPET imaging/CT study in presence of haloperidol; conditions: in vivo, 1 h; outline: as §1
Rattus norvegicus [19] = assay: Biodistribution in Sprague-Dawley rat internal capsule at 23 MBq, iv after 60 mins by microPET imaging/CT study; conditions: in vivo, 1 h; outline: as §1
Cortex [20] = assay: Biodistribution in Sprague-Dawley rat cortex at 23 MBq, iv after 60 mins by microPET imaging/CT study; conditions: in vivo, 1 h; outline: as §1
Brain [21] = assay: Biodistribution in ICR mouse brain assessed as reduction in radiotracer uptake at 370 kBq, iv after 60 minutes by gamma-counting analysis in presence of SA4503 relative to control; set-up: scale not given: the % may be the effect or the level left; conditions: in vivo, 1 h; outline: as §3
Rattus norvegicus [22] = assay: Biodistribution in Sprague-Dawley rat pontine reticular nucleus at 23 MBq, iv after 60 mins by microPET imaging/CT study in presence of haloperidol; conditions: in vivo, 1 h; outline: as §1
Thalamus [23] = assay: Biodistribution in Sprague-Dawley rat thalamus at 23 MBq, iv after 60 mins by microPET imaging/CT study in presence of haloperidol; conditions: in vivo, 1 h; outline: as §1

- Ratio (Nucleic Acid [1]): 1.9
- Drug uptake (Rattus norvegicus [2]): Active
- Drug uptake (Hypothalamus [3]): Active
- Activity (Kidney): 57%
- Ratio (Nucleic Acid [4]): 1.22
- Drug uptake (Thalamus [5]): Active
- Drug uptake (Cerebellum): Active
- Drug uptake (Blood): Active
- Ratio (Nucleic Acid [6]): 1.3
- Drug uptake (Cortex [7]): Active
- Ratio (Nucleic Acid [8]): 1.5
- Drug uptake [9]: Active
- Drug uptake (Rattus norvegicus [10]): Active
- Drug uptake (Brain [11]): Active
- Drug uptake (Cortex [12]): Active
- Ratio (Nucleic Acid [13]): 1.38
- Drug uptake (Hypothalamus [14]): Active
- Drug uptake (Hippocampus): Active
- Retention_time (Liver): 7.72 min
- Drug uptake (Brain [15]): Active
- Drug uptake (Thalamus [16]): Active
- Drug uptake (Cortex [17]): Active
- Drug uptake [18]: Active
- Activity (Lung): 71%
- Activity (Spleen): 29%
- Drug uptake (Midbrain): Active
- Drug uptake (Rattus norvegicus [19]): Active
- Drug uptake (Cortex [20]): Active
- Activity (Brain [21]): 46%
- Drug uptake (Rattus norvegicus [22]): Active
- Drug uptake (Thalamus [23]): Active
Structure (SMILES): [18F]CCOc1ccc(CN2CCC3(CC2)OCc2ccccc23)cc1
